Laboratory results: ChEMBL document CHEMBL1914454, “Novel N-linked aminopiperidine inhibitors of bacterial topoisomerase type II: broad-spectrum antibacterial agents with reduced hERG activity” (J Med Chem, 2011)
In brackets after ≈: the same amount, converted by molar mass.

Legend:
[1] = target: Voltage-gated inwardly rectifying potassium channel KCNH2 (Homo sapiens, UniProt Q12809); experiment: Inhibition of human ERG by ionworks HT assay
Streptococcus pneumoniae = experiment: Antibacterial activity against penicillin-susceptible Streptococcus pneumoniae D39 after 18 to 24 hrs by broth microdilution method; format: functional
Method in brief: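 CLSI broth microdilution in 2.2% (w/v) Mueller Hinton broth with 0.65% (v/v) lysed horse blood. Compounds diluted from DMSO to 2% DMSO final, 11 doubling dilutions from 64 to 0.06 μg/mL. Incubated at 35 °C for 18−24 h; read at 620 nm.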

Pseudomonas aeruginosa = experiment: Antibacterial activity against Pseudomonas aeruginosa PAO1 after 18 to 24 hrs by broth microdilution method; format: functional
Method in brief: (§1)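 Broth microdilution following CLSI guidelines in Mueller Hinton broth. Compounds in DMSO, diluted to 2% DMSO final, 11 doubling dilutions from 64 to 0.06 μg/mL. Incubated at 35 °C for 18−24 h; growth read by absorbance at 620 nm.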

[2] = Fraction unbound in human plasma at 10 uM after 16 hrs by equilibrium dialysis
[3] = Octanol-phosphate buffer partition coefficient, log D of the compound at pH 7.4 by LC/MS/UV analysis
Escherichia coli = experiment: Antibacterial activity against Escherichia coli W3110 after 18 to 24 hrs by broth microdilution method; format: functional; details: K-12 substr. W3110; method in brief: as §1
[4] = Inhibition of Escherichia coli ATPase activity of topoisomerase 4 ParC/ParE subunit assessed as reduction in inorganic phosphate production after 24 hrs by ammonium molybdate/malachite-green based assay
Method in brief: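 Each reaction contained 0.5 nM each of E. coli ParC and ParE, 0.16 mM ATP and 0.005 mg/mL sheared salmon sperm DNA in 20 mM Tris pH 8.0 with 50 mM ammonium acetate, 8.0 mM MgCl₂, 0.5 mM EDTA, 5 mM DTT, 2.5% glycerol and 0.005% Brij-35. Compound dilution series; 24 h at room temperature. Quenched with malachite green; absorbance read at 650 nm. IC50 is the mean of three replicate experiments.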

Staphylococcus aureus = experiment: Antibacterial activity against methicillin-susceptible Staphylococcus aureus after 18 to 24 hrs by broth microdilution method; format: functional; method in brief: as §1
[5] = Half life in Wistar Han rat at 3 mg/kg, iv; format: ADME, organism-based; parameters: dose 3 mg/kg, route intravenous; details: in vivo
Method in brief: (§2)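 Groups of three Wistar Han rats got a 3 mg/kg iv bolus via a cannulated jugular vein. Serial whole-blood samples were taken at time intervals, and compound in plasma was quantified by LC–MS/MS. Parameters were estimated by a noncompartmental model.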

[6] = Volume of distribution in Beagle dog at 3 mg/kg, iv; format: ADME, organism-based, Canis lupus familiaris; parameters: dose 3 mg/kg, route intravenous; details: in vivo
Method in brief: (§3)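 Plasma was sampled from 0 to 24 h and drug measured by LC–MS/MS. Parameters came from noncompartmental analysis.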

[7] = Half life in Beagle dog at 3 mg/kg, iv; format: ADME, organism-based, Canis lupus familiaris; parameters: dose 3 mg/kg, route intravenous; details: in vivo; method in brief: as §3
[8] = Clearance in Wistar Han rat at 3 mg/kg, iv; format: ADME, organism-based; parameters: dose 3 mg/kg, route intravenous; details: in vivo; method in brief: as §2
[9] = Oral bioavailability in Beagle dog at 10 mg/kg; format: ADME, organism-based, Canis lupus familiaris; details: in vivo; method in brief: as §3
[10] = AUC in Beagle dog at 3 mg/kg, iv; format: ADME, organism-based, Canis lupus familiaris; parameters: dose 3 mg/kg, route intravenous; details: plasma; method in brief: as §3
[11] = Clearance in Beagle dog at 3 mg/kg, iv; format: ADME, organism-based, Canis lupus familiaris; parameters: dose 3 mg/kg, route intravenous; details: in vivo; method in brief: as §3
[12] = Volume of distribution in Wistar Han rat at 3 mg/kg, iv; format: ADME, organism-based; parameters: dose 3 mg/kg, route intravenous; details: in vivo; method in brief: as §2
[13] = AUC in Wistar Han rat at 3 mg/kg, iv; format: ADME, organism-based; parameters: dose 3 mg/kg, route intravenous; details: plasma; method in brief: as §2

Voltage-gated inwardly rectifying potassium channel KCNH2, sequence (Q12809 whole entry): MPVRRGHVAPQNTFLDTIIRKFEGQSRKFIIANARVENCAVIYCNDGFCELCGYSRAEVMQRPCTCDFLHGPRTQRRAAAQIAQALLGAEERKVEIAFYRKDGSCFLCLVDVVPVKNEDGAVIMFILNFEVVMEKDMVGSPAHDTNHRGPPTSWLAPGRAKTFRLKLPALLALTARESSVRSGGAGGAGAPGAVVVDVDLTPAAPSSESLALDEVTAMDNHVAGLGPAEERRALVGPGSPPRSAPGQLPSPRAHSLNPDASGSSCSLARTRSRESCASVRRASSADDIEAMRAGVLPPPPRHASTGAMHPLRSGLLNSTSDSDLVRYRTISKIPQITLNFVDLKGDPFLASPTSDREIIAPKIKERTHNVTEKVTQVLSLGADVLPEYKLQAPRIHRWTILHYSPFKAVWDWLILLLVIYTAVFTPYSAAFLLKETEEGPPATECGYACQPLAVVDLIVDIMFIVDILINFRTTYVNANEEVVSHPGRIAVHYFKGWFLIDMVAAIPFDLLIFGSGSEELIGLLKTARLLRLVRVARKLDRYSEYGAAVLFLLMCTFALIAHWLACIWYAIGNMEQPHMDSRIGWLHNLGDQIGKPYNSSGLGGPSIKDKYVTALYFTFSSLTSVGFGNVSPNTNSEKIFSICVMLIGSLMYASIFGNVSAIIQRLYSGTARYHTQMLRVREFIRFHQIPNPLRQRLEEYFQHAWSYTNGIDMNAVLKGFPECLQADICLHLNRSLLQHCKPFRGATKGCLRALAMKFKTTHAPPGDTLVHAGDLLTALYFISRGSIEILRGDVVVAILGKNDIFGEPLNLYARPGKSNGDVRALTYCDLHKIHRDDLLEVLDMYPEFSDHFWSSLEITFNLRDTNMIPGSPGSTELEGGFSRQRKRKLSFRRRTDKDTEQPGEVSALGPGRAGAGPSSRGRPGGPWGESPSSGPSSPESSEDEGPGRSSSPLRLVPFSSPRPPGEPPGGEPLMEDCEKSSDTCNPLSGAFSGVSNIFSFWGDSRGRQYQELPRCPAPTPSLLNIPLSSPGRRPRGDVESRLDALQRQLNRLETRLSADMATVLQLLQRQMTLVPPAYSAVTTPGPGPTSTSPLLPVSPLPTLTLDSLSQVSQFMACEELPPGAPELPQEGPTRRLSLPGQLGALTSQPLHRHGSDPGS

Row | SMILES | IC50 [1] | MIC (Streptococcus pneumoniae) | MIC (Pseudomonas aeruginosa) | fraction unbound at 16 h, 10 µM [2] | logD ([3]; octanol/phosphate buffer) | MIC (Escherichia coli) | IC50 [4] | MIC (Staphylococcus aureus) | half-life [5] | Vd [6] | half-life [7] | clearance [8] | bioavailability [9] | AUC [10] | clearance [11] | Vd [12] | AUC [13] | logD ([3]; octanol/water)
1 | COc1ncc2ccc(=O)n(CCN3CCC(NCc4cc5c(cn4)OCCO5)CC3)c2n1 | 206000 nM | 0.25 µg/mL (≈ 0.552 µM) | > 8 µg/mL | 0.27 | 0.2 | 2 µg/mL (≈ 4.42 µM) | 13 nM | 0.13 µg/mL (≈ 0.287 µM) | – | – | – | – | – | – | – | – | – | –
2 | N#Cc1ccc2c(c1)N(CCN1CCC(NCc3ccc4c(n3)NC(=O)CO4)CC1)C(=O)CO2 | – | 0.5 µg/mL (≈ 1.08 µM) | 2 µg/mL (≈ 4.32 µM) | – | 0.24 | 0.25 µg/mL (≈ 0.541 µM) | 3.2 nM | 0.13 µg/mL (≈ 0.281 µM) | 5.8 h | 61 L/kg | 166 h | 66 mL/min/kg | 64% | 3090 ng·h/mL | 7.8 mL/min/kg | 23 L/kg | 640 ng·h/mL | –
3 | COc1ccc2c(c1)N(CCN1CCC(NCc3cc4c(cn3)OCCO4)CC1)C(=O)CS2 | – | > 8 µg/mL | > 8 µg/mL | 0.09 | – | > 8 µg/mL | – | 8 µg/mL (≈ 17 µM) | – | – | – | – | – | – | – | – | – | –
4 | COc1ccc2c(C)nc(=O)n(CCN3CCC(NCc4cc5c(cn4)OCCO5)CC3)c2c1 | > 33000 nM | 1 µg/mL (≈ 2.15 µM) | > 8 µg/mL | – | – | > 8 µg/mL | 82 nM | 2 µg/mL (≈ 4.3 µM) | – | – | – | – | – | – | – | – | – | 0.29
5 | COc1ccc2ncc(F)c(CCN3CCC(NCc4ccc5c(n4)NC(=O)CO5)CC3)c2n1 | – | 0.03 µg/mL (≈ 0.0643 µM) | 1 µg/mL (≈ 2.14 µM) | 0.06 | 1.78 | 0.06 µg/mL (≈ 0.129 µM) | 0.6 nM | 0.02 µg/mL (≈ 0.0429 µM) | – | – | – | – | – | – | – | – | – | –
6 | COc1ccc2ccc(=O)n(CCN3CCC(NCc4cc5c(cn4)OCCO5)CC3)c2c1 | 34000 nM | 0.06 µg/mL (≈ 0.133 µM) | > 8 µg/mL | 0.31 | 1.32 | 1.5 µg/mL (≈ 3.33 µM) | 22 nM | 0.03 µg/mL (≈ 0.0666 µM) | – | – | – | – | – | – | – | – | – | –
7 | COc1ccc2c(c1)N(CCN1CCC(NCc3ccc4c(n3)NC(=O)CO4)CC1)C(=O)CO2 | – | 0.5 µg/mL (≈ 1.07 µM) | 4 µg/mL (≈ 8.56 µM) | 0.11 | 0.87 | 0.25 µg/mL (≈ 0.535 µM) | 5 nM | 0.13 µg/mL (≈ 0.278 µM) | – | – | – | – | – | – | – | – | – | –
8 | O=C1COc2ccc(CNC3CCN(CCN4C(=O)COc5ccc(F)cc54)CC3)nc2N1 | – | 0.5 µg/mL (≈ 1.1 µM) | 3 µg/mL (≈ 6.59 µM) | 0.17 | 0.9 | 0.25 µg/mL (≈ 0.549 µM) | – | 0.25 µg/mL (≈ 0.549 µM) | – | – | – | – | – | – | – | – | – | –
9 | COc1ncc2ncc(=O)n(CCN3CCC(NCc4cc5c(cn4)OCCO5)CC3)c2n1 | 81000 nM | 0.25 µg/mL (≈ 0.551 µM) | > 8 µg/mL | 0.96 | 0.14 | 2 µg/mL (≈ 4.41 µM) | 28 nM | 0.25 µg/mL (≈ 0.551 µM) | – | – | – | – | – | – | – | – | – | –
10 | O=C1COc2ccccc2N1CCN1CCC(NCc2cc3c(cn2)OCCO3)CC1 | – | 4 µg/mL (≈ 9.42 µM) | > 8 µg/mL | 0.26 | 1.04 | 8 µg/mL (≈ 18.8 µM) | 100 nM | 2 µg/mL (≈ 4.71 µM) | – | – | – | – | – | – | – | – | – | –
11 | COc1ccc2c(c1)N(CCN1CCC(NCc3ccc4c(n3)NC(=O)CO4)CC1)C(=O)CC2 | 29000 nM | > 8 µg/mL | > 8 µg/mL | 0.04 | 0.66 | > 8 µg/mL | 780 nM | > 8 µg/mL | – | – | – | – | – | – | – | – | – | –
12 | COc1ccc2ccc(=O)n(CCN3CCC(NCc4cc5c(cn4)OCCO5)CC3)c2n1 | 40000 nM | 0.05 µg/mL (≈ 0.111 µM) | > 8 µg/mL | 0.31 | 1.16 | 0.5 µg/mL (≈ 1.11 µM) | 2 nM | 0.02 µg/mL (≈ 0.0443 µM) | – | – | – | – | – | – | – | – | – | –
13 | COc1ccc2c(c1)N(CCN1CCC(NCc3ccc4c(n3)NC(=O)CO4)CC1)C(=O)OC2 | 42000 nM | 0.5 µg/mL (≈ 1.07 µM) | 4 µg/mL (≈ 8.56 µM) | 0.26 | 0.5 | 0.5 µg/mL (≈ 1.07 µM) | 4.4 nM | 1 µg/mL (≈ 2.14 µM) | – | – | – | – | – | – | – | – | – | –
14 | COc1ccc2c(c1)N(CCN1CCC(NCc3cc4c(cn3)OCCO4)CC1)C(=O)CO2 | 13000 nM | 0.25 µg/mL (≈ 0.55 µM) | > 8 µg/mL | 0.18 | 1.24 | 1 µg/mL (≈ 2.2 µM) | – | 0.13 µg/mL (≈ 0.286 µM) | – | – | – | – | – | – | – | – | – | –
15 | COc1ccc2nnc(=O)n(CCN3CCC(NCc4ccc5c(n4)NC(=O)CO5)CC3)c2c1 | – | 8 µg/mL (≈ 17.2 µM) | 8 µg/mL (≈ 17.2 µM) | – | – | 2 µg/mL (≈ 4.3 µM) | 26 nM | > 8 µg/mL | – | – | – | – | – | – | – | – | – | –
16 | COc1cc2c(ccc(=O)n2CCN2CCC(NCc3cc4c(cn3)OCCO4)CC2)cn1 | – | 1 µg/mL (≈ 2.21 µM) | > 8 µg/mL | 0.17 | 0.68 | 8 µg/mL (≈ 17.7 µM) | 28 nM | 1 µg/mL (≈ 2.21 µM) | – | – | – | – | – | – | – | – | – | –
17 | COc1ccc2c(C)cc(=O)n(CCN3CCC(NCc4cc5c(cn4)OCCO5)CC3)c2c1 | 23000 nM | 0.03 µg/mL (≈ 0.0646 µM) | > 8 µg/mL | – | 1.72 | 0.5 µg/mL (≈ 1.08 µM) | – | 0.02 µg/mL (≈ 0.0431 µM) | – | – | – | – | – | – | – | – | – | –
18 | COc1ccc2ncc(F)c(CCN3CCC(NCc4cc5c(cn4)OCCO5)CC3)c2n1 | – | < 0.07 µg/mL | 4 µg/mL (≈ 8.82 µM) | 0.17 | 1.46 | 0.13 µg/mL (≈ 0.287 µM) | 1.3 nM | < 0.01 µg/mL | – | – | – | – | – | – | – | – | – | –
19 | COc1ccc2ncc(=O)n(CCN3CCC(NCc4cc5c(cn4)OCCO5)CC3)c2n1 | – | 0.03 µg/mL (≈ 0.0663 µM) | 4 µg/mL (≈ 8.84 µM) | 0.47 | 0.83 | 0.25 µg/mL (≈ 0.552 µM) | 1.5 nM | 0.02 µg/mL (≈ 0.0442 µM) | – | – | – | – | – | – | – | – | – | –
